This is an account of results in ChEMBL document CHEMBL4359864, “The synthesis and in vitro biological evaluation of novel fluorinated tetrahydrobenzo[j]phenanthridine-7,12-diones against Mycobacterium tuberculosis” (Eur J Med Chem, 2019).

The nature of data set [1]: Antimycobacterial activity against Mycobacterium avium subsp. avium ATCC 25291 by resazurin dye based fluorimetric assay. The format is functional. In outline: (§1)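 Resazurin microtiter method as for the bacterial panel. Mycobacteria grown in 7H9 with 10% OADC and 0.5% glycerol; for BCG, 0.05% Tween 80 replaced the glycerol. Cultures were sonicated and needle-passed to single cells. Incubation at 37°C, or 32°C for M. marinum. Fluorescence read at ex 550/em 590 nm; mean of triplicates.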

Data set [2] concerns Mycobacterium marinum. Put plainly: Antimycobacterial activity against Mycobacterium marinum NCTC 2275 by resazurin dye based fluorimetric assay. Format: functional, organism-based. The essentials: as §1
The test system of data set [3] is Escherichia coli. Kind of data set: Antibacterial activity against Escherichia coli ATCC 8739 incubated for 24 hrs by resazurin dye based fluorimetric assay. The format is functional, organism-based. The note with it: ATCC 8739, ATCC 8739, 24 h. The essentials:
(§2)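 Resazurin microtiter assay: compounds from 10 mM DMSO stock, twofold serial dilutions from 64 µM final in growth medium, in triplicate. Inoculum from frozen glycerol stocks. Exposure 24 h, or 7 days for Mtb H37Ra (7H9 + 0.5% glycerol + 10% OADC). Then 0.01% resazurin was added and plates were incubated at 37°C until pink. Fluorescence read at ex 550/em 590 nm; mean of triplicates.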
In general terms: The colour change of resazurin is a common sign of viable cells or microbes.

Data set [4] concerns Pseudomonas aeruginosa. Kind of data set: Antibacterial activity against Pseudomonas aeruginosa ATCC 9027 incubated for 24 hrs by resazurin dye based fluorimetric assay. The format is functional, organism-based. The note with it: ATCC 9027, 24 h. In outline: as §2
The subject of data set [5] is Klebsiella pneumoniae. Put plainly: Antibacterial activity against Klebsiella pneumoniae ATCC 13883 incubated for 24 hrs by resazurin dye based fluorimetric assay. The format is functional, organism-based. The note with it: ATCC 13883, 24 h. The essentials:
as §2

A short description of data set [6]: Cytotoxicity against mouse J774A.1 cells assessed as reduction in cell viability incubated for 24 hrs by neutral red uptake assay. The format is cell-based, J774.A1. The essentials: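 J774A.1 cells in DMEM + 10% iFCS, 37°C, 5% CO2, seeded at 40.000 cells/well and left overnight. Twofold dilutions from 128 µM final; 24 h exposure. Neutral red uptake for 3 h, dye extracted with 1:1 ethanol/acetic acid, OD read at 530 nm (reference 620 nm). CC50 = 50% reduction in uptake; mean of triplicates.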

Data set [7] deals with T1, UGT (Homo sapiens, UniProt O60656+O75310+O75795+P06133+P0DTE4+P0DTE5+P16662+P19224+P22309+P22310+P35503+P35504+P36537+P54855+Q6UWM9+Q9BY64+Q9HAW7+Q9HAW8+Q9HAW9). Put plainly: Microsomal stability in human liver microsomes assessed as UGT-mediated metabolism by measuring compound remaining at 5 uM and measured for 60 mins in presence of UDPGA by UPLC-MS/MS analysis (reference value: 100%). The conditions noted are these: read-out: Stability. The format is ADME. In outline: (§3)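 Compound at 5 µM with 0.5 mg/mL liver microsomes in PBS. Phase I was started with 1 mM NADPH; phase II used 2 mM UDPGA. Diclofenac served as reference. Samples taken at 0, 15, 30 and 60 min were quenched in ice-cold acetonitrile, centrifuged at 4°C and analysed by LC-MS. Mean of at least two replicates ± SD.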
In general terms: Liver microsomes are vesicles of endoplasmic reticulum, rich in cytochrome P450 enzymes.

The nature of data set [8]: Selectivity index, ratio of […] for cytotoxicity against mouse J774A.1 cells. Format: toxicity, cell-based. The conditions noted are these: read-out: Selectivity Index.
Data set [9] deals with Staphylococcus aureus. Put plainly: Antibacterial activity against Staphylococcus aureus ATCC 6538 incubated for 24 hrs by resazurin dye based fluorimetric assay. Format: functional, organism-based. The note with it: ATCC 6538, 24 h. In outline: as §2
In data set [10] the test system is UGT. Put plainly: Microsomal stability in mouse liver microsomes assessed as UGT-mediated metabolism by measuring compound remaining at 5 uM and measured for 60 mins in presence of UDPGA by UPLC-MS/MS analysis (reference value: 100%). Format: ADME. The conditions noted are these: read-out: Stability. In outline:
as §3

Data set [11] addresses T2, CYP450 (Homo sapiens, UniProt P04798+P05177+P05181+P08684+P10632+P10635+P11509+P11712+P13584+P20813+P20815+P20853+P24462+P24903+P33260+P33261+P51589+P78329+P98187+Q02928+Q08477+Q16678+Q16696+Q5TCH4+Q6VVX0+Q7Z449+Q8TAV3+Q96SQ9+Q9HB55). Put plainly: Microsomal stability in human liver microsomes assessed as CYP450-mediated metabolism by measuring compound remaining at 5 uM and measured for 30 mins in presence of NADPH by UPLC-MS/MS analysis (reference value: 100%). Format: ADME. The conditions noted are these: read-out: Stability. The essentials: as §3

For data set [12], the target named is T2, CYP450. Kind of data set: Microsomal stability in human liver microsomes assessed as CYP450-mediated metabolism by measuring compound remaining at 5 uM and measured for 15 mins in presence of NADPH by UPLC-MS/MS analysis (reference value: 100%). The format is ADME. The note with it: read-out: Stability. In outline: as §3
Data set [13] has as its system CYP450. Kind of data set: Microsomal stability in mouse liver microsomes assessed as CYP450-mediated metabolism by measuring compound remaining at 5 uM and measured for 60 mins in presence of NADPH by UPLC-MS/MS analysis (reference value: 100%). The format is ADME. The note with it: read-out: Stability. The essentials:
as §3

In data set [14] the target is T1, UGT. Kind of data set: Microsomal stability in human liver microsomes assessed as UGT-mediated metabolism by measuring compound remaining at 5 uM and measured for 15 mins in presence of UDPGA by UPLC-MS/MS analysis (reference value: 100%). Format: ADME. The conditions noted are these: read-out: Stability. The essentials:
as §3

In data set [15] the target is T2, CYP450. Put plainly: Microsomal stability in human liver microsomes assessed as CYP450-mediated metabolism by measuring compound remaining at 5 uM and measured for 60 mins in presence of NADPH by UPLC-MS/MS analysis (reference value: 100%). The format is ADME. The conditions noted are these: read-out: Stability. In outline: as §3
The subject of data set [16] is Streptococcus pneumoniae. Kind of data set: Antibacterial activity against Streptococcus pneumoniae ATCC BAA-334 incubated for 24 hrs by resazurin dye based fluorimetric assay. Format: functional, organism-based. The conditions noted are these: ATCC BAA-334, 24 h. The essentials:
as §2

For data set [17], the system named is Enterococcus faecium. Kind of data set: Antibacterial activity against Enterococcus faecium ATCC 19434 incubated for 24 hrs by resazurin dye based fluorimetric assay. The format is functional, organism-based. The conditions noted are these: ATCC 19434, 24 h. In outline:
as §2

The test system of data set [18] is UGT. Kind of data set: Microsomal stability in mouse liver microsomes assessed as UGT-mediated metabolism by measuring compound remaining at 5 uM and measured for 15 mins in presence of UDPGA by UPLC-MS/MS analysis (reference value: 100%). The note with it: read-out: Stability. Format: ADME. The essentials:
as §3

The test system of data set [19] is CYP450. Put plainly: Microsomal stability in mouse liver microsomes assessed as CYP450-mediated metabolism by measuring compound remaining at 5 uM and measured for 30 mins in presence of NADPH by UPLC-MS/MS analysis (reference value: 100%). The note with it: read-out: Stability. The format is ADME. The essentials:
as §3

The subject of data set [20] is Mycobacterium tuberculosis. Put plainly: Antimycobacterial activity against Mycobacterium tuberculosis H37Ra lux incubated for 7 days by luminometric assay. Format: functional, organism-based. The conditions noted are these: 168 h. The essentials:
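Twofold serial dilutions in 7H9/OADC/glycerol, in triplicate, inoculated with a suspension of 10.000 RLU per mL. After 7 days, n-decanal (1% v/v in ethanol) was added and luminescence read. IC50 and MIC (90% growth reduction) were derived from the mean of triplicates.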

The subject of data set [21] is Mycobacterium tuberculosis. Put plainly: Antibacterial activity against Mycobacterium tuberculosis H37Ra ATCC 25177 incubated for 7 days by resazurin dye based fluorimetric assay. Format: functional, organism-based. The note with it: H37Ra ATCC 25177, 168 h. In outline: as §2
Data set [22] deals with CYP450. Kind of data set: Microsomal stability in mouse liver microsomes assessed as CYP450-mediated metabolism by measuring compound remaining at 5 uM and measured for 15 mins in presence of NADPH by UPLC-MS/MS analysis (reference value: 100%). The format is ADME. The note with it: read-out: Stability. The essentials: as §3
Data set [23] relates to UGT. Put plainly: Microsomal stability in mouse liver microsomes assessed as UGT-mediated metabolism by measuring compound remaining at 5 uM and measured for 30 mins in presence of UDPGA by UPLC-MS/MS analysis (reference value: 100%). Format: ADME. The conditions noted are these: read-out: Stability. The essentials: as §3
Data set [24] has as its target T1, UGT. Put plainly: Microsomal stability in human liver microsomes assessed as UGT-mediated metabolism by measuring compound remaining at 5 uM and measured for 30 mins in presence of UDPGA by UPLC-MS/MS analysis (reference value: 100%). Format: ADME. The note with it: read-out: Stability. In outline:
as §3

pIC50: −log10 of the molar value. Values after ≈ are worked out from the molar mass of the structure shown. Where only a bound is given, the exact number is not on record here.

As to `COc1c(N2C[C@@H]3CCCN[C@@H]3C2)c(F)cc2c(=O)c(C(=O)O)cn(C3CC3)c12` [MOXIFLOXACIN], the pIC50 (commonly the IC50 on a negative log10 scale, so that one unit is a factor of ten) in [1] is 6.72; in data set [2], 6.85.
`CCn1cc(C(=O)O)c(=O)c2cc(F)c(N3CCNCC3)cc21` [NORFLOXACIN]: the pIC50 in data set [3] is under 6.60; in data set [4], under 6.30.
In turn, `O=C(O)c1cn(C2CC2)c2cc(N3CCNCC3)c(F)cc2c1=O` [CIPROFLOXACIN] showed a pIC50 in data set [5] of over 6.60.
For `CC/C(=C(\c1ccccc1)c1ccc(OCCN(C)C)cc1)c1ccccc1` [TAMOXIFEN], the CC50 (usually the concentration giving 50% cytotoxicity) at 24 h in data set [6] is 11.1 µM.
For the compound `O=C1C2=C(C(=O)c3c1cnc1ccc(C(F)(F)F)cc31)C1CCC2C1` (stereo not drawn), the pIC50 in [3] is under 4.19; in data set [9], under 4.19; in data set [16], under 4.19; in data set [17], under 4.19; in [20], 5.60; in data set [21] it was 5.40 to 5.70. Moreover, the pIC50 in data set [4] is under 4.19; in [5] it was under 4.19; in [1], 5.07; in data set [2], 4.34. The remaining at 1 h, 5 µM in [7] is 69%; in [10], 78%; in [13], 100%; in [15] it was 100%. Further, in data set [8], the selectivity ratio was determined as 11.8. Also, the remaining at 0.5 h, 5 µM in data set [11] was determined as 100%; in [19] it was 100%; in data set [23], 81%; in data set [24], 74%. The remaining at 0.25 h, 5 µM in [12] worked out at 100%; in [14], 100%; in data set [18] it was 87%; in data set [22], 100%. The 50% cytotoxic concentration (CC50) at 24 h in data set [6] turned out to be 108 µM. Also, the MIC90 (usually an inhibitory concentration at the 90% level, which refers to growth in some studies and to a panel of isolates in others) in data set [20] is 9.23 µM (≈ 3.17 µg/mL).
Regarding `C[C@H]1c2cccc(O)c2C(=O)C2=C(O)[C@]3(O)C(=O)C(C(N)=O)=C(O)[C@@H](N(C)C)[C@@H]3[C@@H](O)[C@@H]21` [DOXYCYCLINE], the pIC50 in data set [9] was over 6.60; in data set [16], under 6.60.
